In PubChem BioAssay:
Inconclusive results are not listed.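 Rule for the calls, unless noted: active = RAM network inhibition above 8.4% in each of two replicates, 3 SD over the compound average; inconclusive = above 8.4% inhibition in only one replicate; inactive = 8.4% inhibition or less in each replicate.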

What was measured:
[1] = S. cerevisiae growth inhibition in permissive medium (OD615), pilot counter-assay for S. cerevisiae lifespan shortening project, permissive growth control (AID 705;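 active = growth inhibition above 25% in both replicates, a cutoff set 3 SD above the mean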); conditions: OD615, 24 h, at 10 µM, hits give high values
How it was run: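 System: S. cerevisiae with engineered DeaD lifespan system / Measured by: absorbance (optical density) at 615 nm / Read-out: reduction in yeast growth (OD615) / Times: 4 h cell pre-growth, 24 h exposure at 30 °C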

[2] = S. cerevisiae growth inhibition in restrictive medium, OD615, pilot screen, restrictive growth control, yeast lifespan reduction project (AID 706;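 active = growth inhibition above a set limit, 3 SD over mean compound inhibition, in both replicates, cut at about 43% in these data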;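 note: modified DeaD lifespan yeast strain shifted to restrictive glucose medium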); conditions: OD615, 48 h, at 10 µM, hits give high values
How it was run: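 System: Engineered S. cerevisiae DeaD strain | Buffer or medium: Glucose-based CSMM-D restrictive medium | Schedule: 4 h pre-incubation, 48 h exposure at 30 °C | Technique: Optical density at 615 nm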

[3] = doxorubicin toxicity protection in MRP-1 cells – H69AR cells, CellTiter-Glo, duplicate, MRP-1 activator project, pilot screen (AID 807;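 active = viability increase at or above a cutoff of the median across tested compounds plus 3 SD, cut at about 8.5% in these data, passing the limit was not always enough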;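 note: compound pretreatment 18-22 h then 72 h combined with doxorubicin; 0% = doxorubicin alone and 100% = vehicle without doxorubicin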); conditions: H69AR viability with doxorubicin, CellTiter-Glo luminescence; at 10 µM; hits give high values
[4] = viability of HCT116 without oncogenic beta-catenin – human colon tumor cells, pilot screen (AID 823;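 active = cell viability at or below a set limit in both duplicate runs, the limit being the all-compound median minus 4 SD, cut at about 23% in these data, passing the limit was not always enough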;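 note: 0% = wells killed by 20 µM Hyamine and 100% = untreated DMSO cell wells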); conditions: HCT116 beta-catenin knockout viability, CellTiter-Glo, 60 h; at 10 µM; hits give low values
[5] = viability of PTEN-null HCT116 cells – cell-based, HCT116 clonal line, CellTiter-Glo, pilot screen (AID 824;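 active = viability at or below 27.92% in each of two runs, the all-compound median minus 4 SD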;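 note: 0% = 20 µM Hyamine control and 100% = vehicle cell control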); conditions: HCT116 PTEN-deleted viability, 60 h, at 10 µM, hits give low values
[6] = RAM pathway blockade in budding yeast – dse1pr::URA3 reporter, 5-FOA selection, pilot screen (AID 869;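 active = inhibition over a set limit, the all-compound mean plus 3 SD, in both replicate runs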;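 note: 0% = DMSO wells with no growth and 100% = 10 µM 1-NA-PP1 with full growth; RAM network block rescues cells from 5-FOA so hits raise OD615 growth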); conditions: S. cerevisiae dse1pr::URA3 5-FOA growth, OD615, 2 d; at 10 µM; hits give high values; strain carries analog-sensitive mutant Cbk1 kinase
[7] = RAM signaling pathway blockade in yeast – S. cerevisiae, Pdr1DBD-CYC8 efflux-inhibited sensitized strain, primary screen (AID 1298);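 note: 0% = DMSO untreated cells without growth and 100% = 10 µM 1-NA-PP1 full growth; higher means more yeast growth rescued from 5-FOA killing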; conditions: S. cerevisiae cbk1-as DSE1-URA3 strain, 5-FOA growth OD615, 2 d; at 50 µM; hits give high values

Cc1cnc(C(=O)OCC(=O)Nc2ccc(Cl)cc2)cn1
inactive: growth inhibition [1] -19% | growth inhibition [2] -21% | viability increase [3] -2.99% | viability [4] 101% | viability [5] 92.8% | inhibition [6] 3.85% | RAM network inhibition [7] 3.15%

COCCNC(=O)CS(=O)Cc1nc(-c2ccc(Cl)cc2)oc1C (stereo unspecified)
inactive: growth inhibition [1] -6.59% | growth inhibition [2] -1.85% | viability increase [3] -0.72% | viability [4] 94.7% | viability [5] 95.1% | inhibition [6] 3.21% | RAM network inhibition [7] 0.65%

COc1ccc(-c2nc(CSCC(=O)N3CCC(C(N)=O)CC3)c(C)o2)cc1OC
inactive: growth inhibition [1] -2.87% | growth inhibition [2] 9.12% | viability increase [3] -0.52% | viability [4] 106% | viability [5] 98.3% | inhibition [6] 0.78% | RAM network inhibition [7] -0.72%

CCOc1ccc(N(CC(=O)Nc2ccc(C)cc2)S(=O)(=O)c2c(C)noc2C)cc1
inactive: growth inhibition [1] -18.5% | growth inhibition [2] -19.6% | viability increase [3] -3.45% | viability [4] 79.4% | viability [5] 67.4% | inhibition [6] 1.29% | RAM network inhibition [7] 4.04%

CCOC(=O)CCc1c(C)n(CC)c2ncnn2c1=O
inactive: growth inhibition [1] -3.41% | growth inhibition [2] -0.57% | viability increase [3] -0.77% | viability [4] 102% | viability [5] 101% | inhibition [6] 0.735% | RAM network inhibition [7] 0.04%

O=C1C2CCCN2C(c2cccc(F)c2)N1c1cccc(Cl)c1 (stereo unspecified)
inactive: growth inhibition [1] -10.5% | growth inhibition [2] 1.77% | viability increase [3] -0.22% | viability [4] 108% | viability [5] 99% | inhibition [6] 0.56% | RAM network inhibition [7] -0.05%

CCN1CCN(c2ncnc3c2cnn3-c2ccccc2)CC1
inactive: growth inhibition [1] -13.8% | growth inhibition [2] -7.68% | viability increase [3] 1.69% | viability [4] 102% | viability [5] 89.8% | inhibition [6] 1.7% | RAM network inhibition [7] 2.03%

COc1cccc(C2C(C(=O)OCc3ccccc3)=C(C)Nc3ncnn32)c1OC (stereo unspecified)
inactive: growth inhibition [1] -8.96% | growth inhibition [2] 1.86% | viability increase [3] 0.73% | viability [4] 103% | viability [5] 83.5% | inhibition [6] 2.32% | RAM network inhibition [7] 4.9%

CSc1cccc(NS(=O)(=O)c2cccc3nsnc23)c1
inactive: growth inhibition [1] -5.26% | growth inhibition [2] -8.19% | viability increase [3] -0.51% | viability [4] 88.6% | viability [5] 93.3% | inhibition [6] 0.885% | RAM network inhibition [7] 2.44%

CCOc1ccccc1Nc1nnc(Cc2ccccc2Cl)c(=O)[nH]1
inactive: growth inhibition [1] -24.5% | growth inhibition [2] -19.1% | viability increase [3] -2.83% | viability [4] 90.7% | viability [5] 94.6% | inhibition [6] 0.115% | RAM network inhibition [7] 5.74%

CCCn1c(NCc2ccc(N(C)C)cc2)nc2ccccc21
inactive: growth inhibition [1] -11.6% | growth inhibition [2] -8.42% | viability increase [3] -1.82% | viability [4] 70.8% | viability [5] 70.9% | inhibition [6] 0.405% | RAM network inhibition [7] 5.4%

CCCc1cc(C(=O)Nc2cccc(C(C)=O)c2)no1
inactive: growth inhibition [1] -4.86% | growth inhibition [2] 1.98% | viability increase [3] 0.44% | viability [4] 104% | viability [5] 92.3% | inhibition [6] 1.75% | RAM network inhibition [7] 2.91%

COCCCN(C(=O)Nc1ccccc1)C(C)c1ccncc1 (stereo unspecified)
inactive: growth inhibition [1] 2.64% | growth inhibition [2] -0.975% | viability increase [3] -1.88% | viability [4] 101% | viability [5] 94.3% | inhibition [6] 1.18% | RAM network inhibition [7] 3.28%

CCn1cc(C(=O)OCC(=O)Nc2c(C)n(C)n(-c3ccccc3)c2=O)c(=O)c2ccc(C)nc21
inactive: growth inhibition [1] -11.8% | growth inhibition [2] -0.91% | viability increase [3] -0.65% | viability [4] 97.6% | viability [5] 95% | inhibition [6] 0.195% | RAM network inhibition [7] 0.21%

O=C(CC1Oc2ccccc2NC1=O)NCCCN1CCN(Cc2ccccc2)CC1 (stereo unspecified)
inactive: growth inhibition [1] 2.54% | growth inhibition [2] -3.21% | viability increase [3] -3.71% | viability [4] 94.3% | viability [5] 93.3% | inhibition [6] 1.56% | RAM network inhibition [7] 5.35%

CC(=NCc1ccccc1)C1=C(O)COC1=O
inactive: growth inhibition [1] 5.52% | growth inhibition [2] 8.4% | viability increase [3] -1.47% | viability [4] 100% | viability [5] 92.7% | inhibition [6] 1.06% | RAM network inhibition [7] 4.28%

Cc1ccc(OCC(=O)O)c(-n2nc3ccccc3n2)c1
inactive: growth inhibition [1] -10.3% | growth inhibition [2] 0.43% | viability increase [3] 0.43% | viability [4] 89.9% | viability [5] 102% | inhibition [6] 2.7% | RAM network inhibition [7] 2.69%

O=C(/C=C\Nc1ccccn1)c1ccc(Cl)cc1
inactive: growth inhibition [1] -7.61% | growth inhibition [2] -36.4% | viability increase [3] 0.28% | viability [4] 83.5% | viability [5] 81.7% | inhibition [6] 2.68% | RAM network inhibition [7] 8.82%

Cc1nc2sc(C(c3ccc(Cl)cc3)N3CCN(CCO)CC3)c(O)n2n1 (stereo unspecified)
inactive: growth inhibition [1] 7.67% | growth inhibition [2] 4.92% | viability increase [3] -2.42% | viability [4] 97% | viability [5] 90.2% | inhibition [6] 1.82% | RAM network inhibition [7] 1.58%

O=S(=O)(CCc1nnc(-c2ccccc2)o1)c1ccc2ccccc2c1
inactive: growth inhibition [1] -16.3% | growth inhibition [2] -6.19% | viability increase [3] -1.86% | viability [4] 89.8% | viability [5] 91.8% | inhibition [6] 1.96% | RAM network inhibition [7] 10.4%

CSc1nnc2c(n1)OC(c1ccc(C(=O)O)cc1)N(C(C)=O)c1ccccc1-2 (stereo unspecified)
inactive: growth inhibition [1] -1% | growth inhibition [2] 13.2% | viability increase [3] 0.23% | viability [4] 102% | viability [5] 96.6% | inhibition [6] 1.57% | RAM network inhibition [7] 3.34%

O=C(C(Cc1ccccc1)n1cccc1)N1CCN(C2CCCCC2)CC1 (stereo unspecified)
inactive: growth inhibition [1] -10.9% | growth inhibition [2] -3.01% | viability increase [3] -3.47% | viability [4] 81.8% | viability [5] 88.7% | inhibition [6] 1.42% | RAM network inhibition [7] 8.24%

CCc1ccc(NC(=O)c2cnc3n(c2=O)CCS3)cc1
inactive: growth inhibition [1] -1.06% | growth inhibition [2] 0.895% | viability increase [3] -2.9% | viability [4] 95.2% | viability [5] 85.9% | inhibition [6] 2.82% | RAM network inhibition [7] 0.15%

COC(=O)c1cn(NC(=O)CC2CCCCC2)c(=O)c2ccccc12
inactive: growth inhibition [1] 7.57% | growth inhibition [2] 1.75% | viability increase [3] 0.01% | viability [4] 94% | viability [5] 91.7% | inhibition [6] 0.24% | RAM network inhibition [7] 2.22%

c1ccc(-c2ccc(-c3nc(-c4ccncc4)no3)cc2)cc1
inactive: growth inhibition [1] 14.4% | growth inhibition [2] 14.4% | viability increase [3] 2.99% | viability [4] 66.4% | viability [5] 82.5% | inhibition [6] 1.32% | RAM network inhibition [7] 2.1%

Cc1cc(Nc2cccc(C)c2C)n2ncnc2n1
inactive: growth inhibition [1] -5.19% | growth inhibition [2] -1.32% | viability increase [3] -0.81% | viability [4] 95.1% | viability [5] 94.3% | inhibition [6] -0.155% | RAM network inhibition [7] -1.31%

COc1ccc(Cc2nc(-c3cccs3)no2)cc1OC
inactive: growth inhibition [1] 1.64% | growth inhibition [2] 5.25% | viability increase [3] 0.92% | viability [4] 76.8% | viability [5] 80.9% | inhibition [6] 1.62% | RAM network inhibition [7] 7.4%

O=C(NCCN1CCCCCC1)C1CCC(CNS(=O)(=O)c2cccc3cccnc23)CC1 (stereo unspecified)
inactive: growth inhibition [1] -8.39% | growth inhibition [2] -3.45% | viability increase [3] -3.58% | viability [4] 90.7% | viability [5] 93.8% | inhibition [6] 1.59% | RAM network inhibition [7] 10%

COc1ccc(-c2nnc3ccc(SCC(=O)N4CCCC4)nn23)cc1
inactive: growth inhibition [1] 3.94% | growth inhibition [2] 1.08% | viability increase [3] -4.23% | viability [4] 101% | viability [5] 99.5% | inhibition [6] 1.44% | RAM network inhibition [7] 0.16%

CCSc1nnc(Cn2c(=O)sc3ccccc32)n1-c1ccc(OC)cc1
inactive: growth inhibition [1] -4.46% | growth inhibition [2] 30.7% | viability increase [3] -1.8% | viability [4] 92.1% | viability [5] 86.5% | inhibition [6] -0.94% | RAM network inhibition [7] 9.11%

CCOc1ccc(CCNC(=O)c2oc3c(c2C)-c2[nH]ncc2CC3)cc1OCC
inactive: growth inhibition [1] -11.9% | growth inhibition [2] -11.6% | viability increase [3] -2.93% | viability [4] 105% | viability [5] 92.7% | inhibition [6] 1.57% | RAM network inhibition [7] 9.8%

CCOC(=O)c1[nH]c2ccccc2c1NC(=O)CC(C)(C)C
inactive: growth inhibition [1] 5.14% | growth inhibition [2] -9.95% | viability increase [3] -3.69% | viability [4] 99.4% | viability [5] 96% | inhibition [6] 1.65% | RAM network inhibition [7] 1.45%

O=C(O)CC1SC(=Nc2ccccc2)N(c2ccccc2)C1=O (stereo unspecified)
inactive: growth inhibition [1] -21.4% | growth inhibition [2] -13.2% | viability increase [3] -1.21% | viability [4] 98.1% | viability [5] 99.4% | inhibition [6] 1.24% | RAM network inhibition [7] 2.93%
